OX1R antag-1 = OX1R (HCRTR1) antagonists, primary screen, fluorescence, CHO/OX1R cells, Fluo-8 calcium, orexin A | Orexin/Hypocretin receptor type 1 (Homo sapiens), O43613 | Fluo-8 calcium fluorescence | inhibition, % at 5 µM | 0.43% of 330,000 active;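 active = inhibition above its plate's threshold, mean inhibition of all tested compounds on the plate plus 3 SD, cut at about 37% in these data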;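 note: 0% = orexin A challenge wells and 100% = SB-334867-A antagonist wells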
Target sequence (O43613 whole entry, looked up): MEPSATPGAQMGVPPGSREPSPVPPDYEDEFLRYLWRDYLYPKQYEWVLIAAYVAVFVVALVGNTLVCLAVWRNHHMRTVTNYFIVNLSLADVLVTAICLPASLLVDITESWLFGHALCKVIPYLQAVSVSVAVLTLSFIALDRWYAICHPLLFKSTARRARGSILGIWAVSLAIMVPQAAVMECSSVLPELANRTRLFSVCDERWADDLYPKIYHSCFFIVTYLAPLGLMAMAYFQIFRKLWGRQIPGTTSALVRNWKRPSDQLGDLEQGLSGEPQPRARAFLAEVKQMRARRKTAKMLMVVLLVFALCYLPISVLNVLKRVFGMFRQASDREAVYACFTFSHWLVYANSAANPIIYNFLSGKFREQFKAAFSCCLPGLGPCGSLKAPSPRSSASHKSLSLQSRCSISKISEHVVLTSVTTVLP
CHO parental Ca = ATP-evoked calcium signal inhibitors, parental CHO, primary screen, counter-screen for OX1R antagonist project, cell-based, fluorescence, Fluo-8 calcium dye; inhibition, % at 5.6 µM; parental CHO-K1, ATP-induced calcium, Fluo-8 fluorescence; 0.63% of 330,000 active;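 active = inhibition above that plate's mean sample inhibition plus 3 SD, cut at about 26% in these data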;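 note: 0% = ATP-challenged DMSO wells and 100% = DMSO wells without ATP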
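Material – parental CHO cells · Reagent – ATP stimulus · Compound – single nominal dose of 5.6 µM per compound · Detection – Fluo-8 fluorescence · Read-out basis – percent inhibition of calcium signal · Controls – ATP-challenged DMSO wells low, unchallenged DMSO wells high · Repeats – no replicates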
GPR7 antagonist = GPR7 receptor antagonists, primary screen, cell-based, fluorescence, single concentration; Neuropeptides B/W receptor type 1 (Homo sapiens), P48145; GPR7-expressing cells, fluorescence antagonist assay; inhibition, % at 4.4 µM; 1.1% of 290,000 active; AID 1861, 2009; in the data active = inhibition above about 16%, passing the limit was not always enough;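 note: cells stimulated with the agonist NPW; 0% = agonist with vehicle and 100% = vehicle without agonist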
MPTP inh = mitochondrial permeability transition pore inhibitors, primary screen, biochemical, isolated mouse mitochondria, absorbance | Ca2+ swelling absorbance, 30 min | 1.4% of 360,000 active | inhibition, % at 10 µM | AID 602449, 2012;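 active = inhibition of 50% or more, scaled per plate between neutral and stimulator controls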;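 note: 0% = DMSO wells given calcium and 100% = 1 mM EGTA wells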
OX1R antag-2 = antagonists of human orexin 1 receptor (OX1R); Orexin/Hypocretin receptor type 1 (Homo sapiens), O43613; 1.8% of 330,000 active; inhibition, % at 6.6 µM; OX1R-expressing cells, FRET antagonist read-out; AID 485270, 2010; in the data active = inhibition mostly above about 38%, no sharp cut-off; inactive = mostly below about 40%;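 note: 0% = agonist challenge alone and 100% = reference antagonist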
The depositor's hits bear a star; x = no result shown. An excerpt weighted towards active compounds, which were near 3.8% of everything screened.

SMILES	OX1R antag-1	CHO parental Ca	GPR7 antagonist	MPTP inh	OX1R antag-2
CC1=NNC(=O)/C1=C\c1cn(-c2ccccc2)nc1-c1cccs1	72.8*	62.7*	11.7	-0.9	28.2
NC(=O)c1cc(N)ccc1N1CCCCC1	-6.3	3.8	-2.8	-1.9	19.8
O=C(Nc1ccc(NC(=O)c2cccc([N+](=O)[O-])c2)cc1)c1cccc([N+](=O)[O-])c1	-29.5	-8.4	-10.1	2.0	0.2
COc1cc(OC)c(NC(=O)c2sc3ncn(CC(=O)N4CCN(c5ccccn5)CC4)c(=O)c3c2C)cc1Cl	-19.6	-17.2	4.0	0.3	16.2
COc1ccc(CCNC(=O)C(C(=O)c2ccc(F)cc2)n2ccccc2=O)cc1OC (stereo not given)	-15.9	-9.8	0.3	-1.0	8.5
O=[n+]1c2c(n([O-])c3cc(F)c(N4CCCC4)cc31)CCC2	7.5	2.7	6.1	0.0	67.6*
O=C(c1ccccc1NS(=O)(=O)c1ccc([N+](=O)[O-])cc1[N+](=O)[O-])N1O[C@@H]2C=C[C@H]1C2	-6.7	-8.0	x	1.7	45.6*
CC1Cc2ccccc2N1C(=O)CN1C(=O)NC(C)(CCc2ccccc2)C1=O (stereo not given)	-26.3	-10.4	-10.7	0.3	16.1
COC(=O)C(Cc1c[nH]c2ccccc12)NC(=O)c1cccc(S(=O)(=O)N2CCCCC2)c1 (stereo not given)	-8.8	-11.8	x	0.0	-2.0
CCCCCCCn1c2c(c(=N)c3c1CCC3)CCCC2	x	x	62.2*	8.5	x
CC(C)OCC(O)CN1CCN(CCN2C(=O)c3cccc4cccc(c34)C2=O)CC1 (stereo not given)	-30.4	-7.9	-1.6	-1.4	40.6*
COc1ccc(CN2CCSCC2)c(C)c1C	x	x	-20.8	0.3	x
Cc1[nH]c2ccccc2c1CCNC(=O)c1ccc2c(c1[N+](=O)[O-])C(=O)c1ccccc1C2=O	-7.8	-6.4	-7.2	-1.1	70.6*
O=[N+]([O-])c1ccc(N2CCOCC2)cn1	-16.1	-2.5	-3.0	-1.5	40.1*
CCNC(=O)NC(=O)C(C)N1C(=O)NC(c2ccccc2)(c2ccccc2)C1=O (stereo not given)	-20.8	-25.8	-16.7	2.2	2.6
NS(=O)(=O)c1ccc(NC2=CC(c3ccc([N+](=O)[O-])cc3)N(c3ccc(S(N)(=O)=O)cc3)C2=O)cc1 (stereo not given)	-5.0	-4.9	-10.1	3.9	49.0
O=C(Cn1nc(-c2ccccc2)ccc1=O)NCc1ccc2c(c1)OCO2	0.1	-8.7	18.2	-0.5	71.6*
Cc1ccc(NC(=O)CC2SC3=NCCN3C2=O)cc1 (stereo not given)	14.2	33.3*	-8.8	1.9	8.2
Cc1cc(C(=O)CSc2ncnc3ccccc23)c(C)n1C1CC1	-30.1	-29.5	x	2.8	0.1
O=C(Nc1nc(-c2ccccc2)cs1)C1CCCO1 (stereo not given)	-17.2	-6.1	12.1	-0.5	8.4
C1=C(c2ccccc2)CCN(c2ncnc3nc[nH]c23)C1	-16.4	0.0	1.4	-0.5	50.2*
Nc1nonc1-n1nnc(C(=O)N/N=C/c2cccnc2)c1CSc1ccc(Cl)cc1	19.9	-0.4	-13.0	0.8	47.5*
COc1ccc(S(=O)(=O)Nc2ccccc2-c2nnn(CC(=O)Nc3ccccc3OC)n2)cc1	33.0	44.4*	-9.5	12.9	60.2*
CC(C)N(C(=O)CSc1nc2ccccc2n1-c1ccccc1)C(C)C	-23.1	-31.1	6.5	-3.4	54.7*
COC(=O)c1cn(NC(=O)c2ccc(OC)c(OC)c2)c(=O)c2ccccc12	-5.6	-10.4	12.1	-0.9	17.9
SMILES	OX1R antag-1	CHO parental Ca	GPR7 antagonist	MPTP inh	OX1R antag-2
CC(C(=O)NCCc1ccc(F)cc1)N1CCN(Cc2ccccc2)CC1 (stereo not given)	-25.3	-14.4	-2.9	1.7	12.0
O=C1/C(=C/c2cccs2)SC(=S)N1CCC(=O)N1CCCCC1CCO (stereo not given)	16.7	-19.4	12.3	0.7	48.3*
COC(=O)c1cn(NC(=O)Cc2cccc(OC)c2)c(=O)c2ccccc12	-21.0	-23.0	1.5	1.4	72.3*
OCCCc1nc2n(n1)C(c1cccs1)C=C(c1ccccc1)N2 (stereo not given)	23.1	33.2*	5.0	x	26.0
O=S(=O)(c1ccc(F)cc1F)N1CCCN(c2ccc(C(F)(F)F)cn2)CC1	-13.8	-32.0	-5.5	1.2	0.2
CC(=O)Nc1cc2cc(NS(=O)(=O)c3ccc(C)cc3)ccc2oc1=O	-15.0	-4.8	-15.2	3.2	3.4
Cc1cc(F)ccc1NC(=O)Cn1c(C)csc1=O	-8.7	-4.0	x	-0.5	-2.6

From PubChem
